Data as given in ChEMBL document CHEMBL1128344 (J Med Chem, 1995).

Target: T1, Epidermal growth factor receptor (Homo sapiens, UniProt P00533)
Assay: Inhibition of EFGR tyrosine kinase from A431 cells
Assay type: cell-based
Conditions: A-431
How it was run: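 Enzyme source was the native EGFR complex in plasma membrane vesicles shed from cultured A431 epidermoid carcinoma cells. Kinase activity was measured as ³²P incorporation from added [γ-³²P]ATP into a 6:3:1 random copolymer of glutamate, alanine and tyrosine.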

T1 sequence (P00533 whole entry): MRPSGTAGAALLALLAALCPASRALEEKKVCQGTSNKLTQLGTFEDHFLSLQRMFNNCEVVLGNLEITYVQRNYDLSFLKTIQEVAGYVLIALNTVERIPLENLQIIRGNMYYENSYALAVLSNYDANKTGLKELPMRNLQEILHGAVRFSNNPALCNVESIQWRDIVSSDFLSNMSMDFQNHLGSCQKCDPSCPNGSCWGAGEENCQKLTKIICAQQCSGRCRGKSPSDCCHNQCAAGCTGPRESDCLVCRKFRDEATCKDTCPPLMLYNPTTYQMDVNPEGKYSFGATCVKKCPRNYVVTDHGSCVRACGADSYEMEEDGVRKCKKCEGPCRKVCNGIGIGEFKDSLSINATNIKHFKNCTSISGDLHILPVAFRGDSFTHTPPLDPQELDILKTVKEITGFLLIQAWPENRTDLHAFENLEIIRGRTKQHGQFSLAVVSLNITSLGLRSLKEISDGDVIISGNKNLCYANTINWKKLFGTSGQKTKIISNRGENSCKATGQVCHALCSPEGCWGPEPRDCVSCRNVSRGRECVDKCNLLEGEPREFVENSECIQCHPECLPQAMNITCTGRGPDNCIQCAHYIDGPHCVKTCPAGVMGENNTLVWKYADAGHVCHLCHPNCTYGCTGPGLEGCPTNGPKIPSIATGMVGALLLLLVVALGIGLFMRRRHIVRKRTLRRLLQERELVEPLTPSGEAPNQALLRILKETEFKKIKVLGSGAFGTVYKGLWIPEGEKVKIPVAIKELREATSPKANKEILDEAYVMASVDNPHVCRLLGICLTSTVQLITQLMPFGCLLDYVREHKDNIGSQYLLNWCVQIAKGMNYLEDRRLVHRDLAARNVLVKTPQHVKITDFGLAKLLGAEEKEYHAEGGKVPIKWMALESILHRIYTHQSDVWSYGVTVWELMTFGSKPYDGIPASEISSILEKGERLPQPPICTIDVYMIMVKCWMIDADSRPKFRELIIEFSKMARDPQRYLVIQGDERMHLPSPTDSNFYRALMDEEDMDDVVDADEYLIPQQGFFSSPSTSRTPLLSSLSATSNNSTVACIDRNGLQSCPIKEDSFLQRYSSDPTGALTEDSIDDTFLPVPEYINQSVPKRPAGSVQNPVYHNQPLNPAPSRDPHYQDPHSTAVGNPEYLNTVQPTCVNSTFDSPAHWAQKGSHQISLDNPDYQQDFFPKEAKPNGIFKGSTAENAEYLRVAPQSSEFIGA

`CN1C(=S)C(C(=O)c2ccco2)c2ccccc21` (configuration not stated) and `CN1C(=S)C(C(=O)c2ccccc2)c2ccccc21` (configuration not stated) cannot be ordered by FC50: greater than 100 µM for the first, greater than 100 µM for the second.

Compared with `CN1C(=S)C(C(=O)Nc2ccccc2)c2ccccc21` (configuration not stated), `CN1C(=S)C(C(=O)c2ccc(C(=O)O)cc2)c2ccccc21` (configuration not stated) is 8.7-fold higher in FC50: 1 µM for the first, 8.7 µM for the second.

First: CN(C)CCCn1c(SSc2c(C(=O)Nc3ccccc3)c3ccccc3n2CCCN(C)C)c(C(=O)Nc2ccccc2)c2ccccc21
Second: COC(=O)c1ccc(C(=O)C2C(=S)N(C)c3ccccc32)cc1 (configuration not stated)
The FC50 of the first is lower: 26 µM for the first, greater than 100 µM for the second.

`CC(=O)C1C(=S)N(C)c2ccccc21` (configuration not stated) and `CC1C(=S)N(C)c2ccccc21` (configuration not stated) cannot be ordered by FC50: greater than 100 µM for the first, greater than 100 µM for the second.

Target: not listed separately
Assay: Inhibitory concentration of the against pp60v-src tyrosine kinase obtained from v-src baculovirus-infected insect cells
Conditions: not given

Compared with `Cn1c(SSc2c(C(=O)Nc3ccccc3)c3cc(C(F)(F)F)ccc3n2C)c(C(=O)Nc2ccccc2)c2cc(C(F)(F)F)ccc21`, `Cn1c(SSc2c(C(=O)Nc3ccccc3)c3ccccc3n2C)c(C(=O)Nc2ccccc2)c2ccccc21` is 1.8-fold lower in IC50: 5.8 µM for the first, 3.2 µM for the second.

Target: T1, Epidermal growth factor receptor
Assay: Inhibitory concentration compound against EFGR tyrosine kinase obtained from plasma membrane vesicles from cultured A431 cells
Assay type: cell-free, A-431
Conditions: not given

Compared with `CN(C)CCNC(=O)c1c(SSc2c(C(=O)NCCN(C)C)c3ccccc3n2C)n(C)c2ccccc12`, `CNC(=O)c1c(SSc2c(C(=O)NC)c3ccccc3n2C)n(C)c2ccccc12` is 9.7-fold lower in IC50: 17.5 µM for the first, 1.8 µM for the second. The second is the more potent here.

`CN(C(=O)c1c(SSc2c(C(=O)N(C)c3ccccc3)c3ccccc3n2C)n(C)c2ccccc12)c1ccccc1` and `Cn1c(SSc2c(C(=O)c3ccccc3)c3ccccc3n2C)c(C(=O)c2ccccc2)c2ccccc21` cannot be ordered by IC50: greater than 100 µM for the first, greater than 100 µM for the second.

Going from `CCn1c(SSc2c(C(=O)Nc3ccccc3)c3ccccc3n2CC)c(C(=O)Nc2ccccc2)c2ccccc21` to `Cn1c(SSc2c(C(=O)Nc3ccccc3)c3ccccc3n2C)c(C(=O)Nc2ccccc2)c2ccccc21`, the IC50 falls from greater than 100 µM to 10.9 µM. The second is the more potent here.

Going from `CNC(=O)c1c(SSc2[nH]c3ccccc3c2C(=O)NC)[nH]c2ccccc12` to `O=C(Nc1ccccc1)c1c(SSc2[nH]c3ccccc3c2C(=O)Nc2ccccc2)[nH]c2ccccc12`, the IC50 rises from 6.1 µM to 100 µM (16-fold).

Compared with `Cn1c(SSc2c(C(=O)NCc3ccccc3)c3ccccc3n2C)c(C(=O)NCc2ccccc2)c2ccccc21`, `O=C(NCc1ccccc1)c1c(SSc2[nH]c3ccccc3c2C(=O)NCc2ccccc2)[nH]c2ccccc12` is 8.8-fold higher in IC50: 1.7 µM for the first, 15 µM for the second. The first is the more potent here.

First: Cn1c(SSc2c(C(=O)c3ccco3)c3ccccc3n2C)c(C(=O)c2ccco2)c2ccccc21
Second: Cn1c(SSc2c(C(=O)Nc3cccs3)c3ccccc3n2C)c(C(=O)Nc2cccs2)c2ccccc21
The IC50 of the first is lower: 7.7 µM for the first, greater than 100 µM for the second.

`COC(=O)c1ccccc1NC(=O)c1c(SSc2c(C(=O)Nc3ccccc3C(=O)OC)c3ccccc3n2C)n(C)c2ccccc12` and `COC(=O)c1cccc(NC(=O)c2c(SSc3c(C(=O)Nc4cccc(C(=O)OC)c4)c4ccccc4n3C)n(C)c3ccccc23)c1` cannot be ordered by IC50: greater than 100 µM for the first, greater than 100 µM for the second.

Compared with `Cc1ccc(S(=O)(=O)c2c(SSc3[nH]c4ccccc4c3S(=O)(=O)c3ccc(C)cc3)[nH]c3ccccc23)cc1`, `c1ccc(-c2c(SSc3[nH]c4ccccc4c3-c3ccccc3)[nH]c3ccccc23)cc1` is 3.5-fold higher in IC50: 28.7 µM for the first, 100 µM for the second. The first is the more potent here.

`Cc1c(SSc2c(C)c3ccccc3n2C)n(C)c2ccccc12` and `Cn1c(SSc2c(C(=O)Nc3ccncc3)c3ccccc3n2C)c(C(=O)Nc2ccncc2)c2ccccc21` cannot be ordered by IC50: greater than 100 µM for the first, greater than 100 µM for the second.

`COC(=O)c1ccc(NC(=O)c2c(SSc3c(C(=O)Nc4ccc(C(=O)OC)cc4)c4ccccc4n3C)n(C)c3ccccc23)cc1` and `Cn1c(SSc2c(C(=O)Nc3cccnc3)c3ccccc3n2C)c(C(=O)Nc2cccnc2)c2ccccc21` cannot be ordered by IC50: greater than 100 µM for the first, greater than 100 µM for the second.

First: NC(Cc1c(SSc2[nH]c3ccccc3c2CC(N)C(=O)NCc2ccccc2)[nH]c2ccccc12)C(=O)NCc1ccccc1 (configuration not stated)
Second: Cn1c(SSc2c(C(=O)Nc3ccccn3)c3ccccc3n2C)c(C(=O)Nc2ccccn2)c2ccccc21
The IC50 of the first is 14-fold lower: 3.3 µM for the first, 47 µM for the second.

Test system: not listed separately
Assay: Inhibition of v-src from baculovirus culture
Conditions: not given
How it was run: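 pp60v-src from v-src baculovirus-infected insect cells, bound via monoclonal antibody to 0.65 μm latex beads. Activity was measured as ³²P incorporation from [γ-³²P]ATP into poly[(glu)4(tyr)1] substrate.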

Going from `CN1C(=S)C(C(=O)c2ccco2)c2ccccc21` (configuration not stated) to `CC(=O)C1C(=S)N(C)c2ccccc21` (configuration not stated), the IC50 rises from 10.8 µM to greater than 50 µM.

Compared with `CN1C(=S)C(C(=O)Nc2ccccc2)c2ccccc21` (configuration not stated), `CC1C(=S)N(C)c2ccccc21` (configuration not stated) is higher in IC50: 10 µM for the first, greater than 100 µM for the second.

Work on `CN(C)CCCn1c(SSc2c(C(=O)Nc3ccccc3)c3ccccc3n2CCCN(C)C)c(C(=O)Nc2ccccc2)c2ccccc21` yielded an IC50 of 5.6 µM.
